Calls of active or inactive are those of the source.
How the values were obtained:
Genome polyprotein [1] = target: T1, Genome polyprotein (dengue virus type 2, UniProt P29990); test: Inhibition of NS2B-NS3 protease in DENV2proHeLa system assessed as inhibition of luciferase signal incubated for 24 hrs by luciferase reporter gene assay; format: cell-based, HeLa
How it was run: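 HeLa cells stably carrying the reporter system, 2 × 10⁴ per well, given inhibitor at seeding and held 24 h at 37 °C. Cells lysed 15 min at room temperature. Luciferase read for 5 s after injecting coelenterazine (2.75 μM in PBS). Triplicate wells per concentration; percent inhibition taken against untreated cells. EC50/EC90 from 4-parameter dose-response fit, background from cell-free wells subtracted.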

[2] = target: Genome polyprotein (dengue virus type 2) (UniProt P29990); test: Inhibition of NS2B-NS3 protease in DENV2proHeLa system assessed as inhibition of luciferase signal at 12.5 uM incubated for 24 hrs by luciferase reporter gene assay; format: cell-based; conditions: HeLa
How it was run: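 Stable DENV2proHeLa cells seeded at 2 × 10⁴/well and dosed immediately, then incubated 24 h at 37 °C. Cells lysed 15 min at room temperature. Luciferase read with coelenterazine (2.75 μM in PBS) injection, luminescence 5 s. Triplicates; percent inhibition calculated relative to untreated control; background from cell-free wells.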

[3] = Passive membrane permeability of the compound in phosphate buffered saline at 200 uM incubated for 5 hrs by PAMPA assay based HPLC analysis; format: ADME; conditions: for Papp at 5 h, 200 µM: PAMPA, read-out: permeability
How it was run: (§1)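 Precoated trilayer PAMPA, 5 h incubation. Acceptor and donor concentrations measured after 5 h. Permeability and mass retention calculated by a literature method.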

[4] = Cytotoxicity against human HeLa cells assessed as reduction in cell viability incubated for 24 hrs by CellTiter-Blue assay; format: cell-based
How it was run: (§2)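 Viability by CellTiter-Blue in HeLa or Huh-7 cells exposed to compound dilutions. Plates run in parallel with the reporter assay (HeLa) or the virus titer assay (Huh-7).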

Trypsin (Homo sapiens) = Trypsin (Homo sapiens) (UniProt P07477+P07478+P35030); test: Inhibition of trypsin (unknown origin) using Boc-Val-Pro-Arg-AMC as substrate at 50 uM preincubated with enzyme for 15 mins followed by substrate addition and measured for 15 mins by fluorimetric assay; format: protein assay; conditions: time 30.0 min
Huh-7 [5] = test: Cytotoxicity against human Huh-7 cells assessed as reduction in cell viability at 10 uM incubated for 48 hrs by CellTiter-Blue assay; format: cell-based; conditions: huh-7, 48 h; how it was run: as §2
[6] = target: Prothrombin (Homo sapiens) (UniProt P00734); test: Inhibition of thrombin in human plasma using Boc-Val-Pro-Arg-AMC as substrate at 25 uM preincubated with enzyme for 15 mins followed by substrate addition and measured for 15 mins by fluorimetric assay; format: cell-free; conditions: time 30.0 min
dengue virus type 2 [7] = test: (§3) Antiviral activity against DENV2 infected in human Huh7 cells assessed as reduction in virus titer in cell supernatant by measuring inhibition of plaque formation using VeroE6 cells at 10 uM preincubated with viral infected Huh7 cells for 48 hrs and measured following infection of VeroE6 cells with supernatants for 7 days by plaque assay based crystal violet staining analysis; format: functional; conditions: Huh-7, 216 h, time 9 day
[8] = Stability of the compound assessed as bovine pancreas alphachymotrypsin-mediated parent compound depletion at 0.1 mg/ml incubated for 120 mins by HPLC analysis; format: ADME, Bos taurus; conditions: cattle, bovine pancreas alpha-chymotrypsin, read-out: Drug degradation
How it was run: (§4)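 Compound incubated with α-chymotrypsin or bovine trypsin in buffer for 120 min at 37 °C; parent compound depletion monitored.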

[9] = Stability of the compound assessed as bovine pancreas trypsin-mediated parent compound depletion at 0.1 mg/ml incubated for 120 mins by HPLC analysis; format: ADME, Bos taurus; conditions: cattle; for metabolised at 2 h, 0.1 mg/ml: bovine pancreas trypsin, read-out: Drug degradation; how it was run: as §4
[10] = Half life in Sprague-Dawley rat liver microsomes at 100 uM incubated for 60 mins in presence of NADPH by HPLC analysis; format: ADME, Microsome
How it was run: (§5)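 Rat liver microsomes; samples incubated 60 min at 37 °C, parent compound depletion monitored.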

[11] = target: Genome polyprotein (dengue virus type 2) (UniProt P29990); test: Inhibition of DENV2 NS2B-NS3 protease expressed in Escherichia coli BL21 lambda(DE3) using FRET substrate preincubated with enzyme for 15 mins in presence of detergent CHAPS followed by substrate addition for 15 mins by fluorescence based analysis; conditions: time 30.0 min
[12] = Stability of the compound assessed as bovine pancreas alphachymotrypsin-mediated parent compound depletion by measuring parent compound remaining at 0.1 mg/ml incubated for 120 mins by HPLC analysis; format: ADME, Bos taurus; conditions: cattle, bovine pancreas alpha-chymotrypsin, read-out: Stabilty; how it was run: as §4
[13] = Passive membrane permeability of the compound in phosphate buffered saline assessed as mass retention of the compound at 200 uM incubated for 5 hrs by PAMPA assay based HPLC analysis; format: ADME; how it was run: as §1
[14] = target: Genome polyprotein (West Nile virus) (UniProt P06935); test: Inhibition of WNV NS2B-NS3 protease expressed in Escherichia coli BL21 lambda(DE3) using FRET substrate preincubated with enzyme for 15 mins in presence of detergent CHAPS followed by substrate addition for 15 mins by fluorescence based analysis; conditions: time 30.0 min
Genome polyprotein [15] = target: T1, Genome polyprotein; test: Competitive inhibition of DENV2 NS2B-NS3 protease expressed in Escherichia coli BL21 lambda(DE3) using FRET substrate preincubated with enzyme for 15 mins followed by substrate addition for 15 mins by Michaelis-Menten based analysis
Genome polyprotein [16] = target: T1, Genome polyprotein; test: Competitive inhibition of DENV2 NS2B-NS3 protease expressed in Escherichia coli BL21 lambda(DE3) using FRET substrate preincubated with enzyme for 15 mins followed by varying concentrations of substrate addition for 15 mins by Cheng-Prusoff plot analysis
[17] = Passive membrane permeability of the compound in phosphate buffered saline assessed as concentration of the compound in donor plate at 200 uM incubated for 5 hrs by PAMPA assay based HPLC analysis; format: ADME; how it was run: as §1
dengue virus type 2 [18] = test: as §3, with “cells” for “cells at 10 uM”; format: functional, organism-based, Huh-7; conditions: for EC50: Huh-7; for EC90: Huh-7, 216 h, time 9 day
How it was run: (§6)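 Huh-7 cells seeded at 1 × 10⁴/well and incubated overnight. Infected with DENV-2 at MOI 1 for 2 h, then medium changed and compound added. […] Pooled supernatants titred by plaque assay on VeroE6 cells: 10⁻¹ to 10⁻⁶ dilutions, 1 h infection, 7 days, formaldehyde fix, crystal violet.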

Huh-7 [19] = test: Cytotoxicity against human Huh-7 cells assessed as reduction in cell viability at 12.5 uM incubated for 48 hrs by CellTiter-Blue assay; format: cell-based; conditions: huh-7, 48 h; how it was run: as §2
[20] = target: Genome polyprotein (dengue virus type 2) (UniProt P29990); test: Competitive inhibition of DENV2 NS2B-NS3 protease expressed in Escherichia coli BL21 lambda(DE3) assessed as increase in Km without change in Vmax using FRET substrate preincubated with enzyme for 15 mins followed by substrate addition for 15 mins by Michaelis-Menten based analysis; conditions: time 30.0 min
dengue virus type 2 [21] = test: as §3, with “12.5” for “10”; format: functional; conditions: Huh-7, 216 h, time 9 day; how it was run: as §6
[22] = Metabolic stability in Sprague-Dawley rat liver microsomes at 100 uM incubated for 60 mins in presence of NADPH by HPLC analysis; format: ADME, Microsome; conditions: 1 h; how it was run: as §5
[23] = Passive membrane permeability of the compound in phosphate buffered saline assessed as concentration of the compound in acceptor plate at 200 uM incubated for 5 hrs by PAMPA assay based HPLC analysis; format: ADME; how it was run: as §1
[24] = Selectivity index, ratio of CC50 for human HeLa cells to EC50 for inhibition of NS2B-NS3 protease in DENV2proHeLa system; format: toxicity; conditions: read-out: Ratio CC50/EC50

Chain of Genome polyprotein (West Nile virus) (P06935 whole entry): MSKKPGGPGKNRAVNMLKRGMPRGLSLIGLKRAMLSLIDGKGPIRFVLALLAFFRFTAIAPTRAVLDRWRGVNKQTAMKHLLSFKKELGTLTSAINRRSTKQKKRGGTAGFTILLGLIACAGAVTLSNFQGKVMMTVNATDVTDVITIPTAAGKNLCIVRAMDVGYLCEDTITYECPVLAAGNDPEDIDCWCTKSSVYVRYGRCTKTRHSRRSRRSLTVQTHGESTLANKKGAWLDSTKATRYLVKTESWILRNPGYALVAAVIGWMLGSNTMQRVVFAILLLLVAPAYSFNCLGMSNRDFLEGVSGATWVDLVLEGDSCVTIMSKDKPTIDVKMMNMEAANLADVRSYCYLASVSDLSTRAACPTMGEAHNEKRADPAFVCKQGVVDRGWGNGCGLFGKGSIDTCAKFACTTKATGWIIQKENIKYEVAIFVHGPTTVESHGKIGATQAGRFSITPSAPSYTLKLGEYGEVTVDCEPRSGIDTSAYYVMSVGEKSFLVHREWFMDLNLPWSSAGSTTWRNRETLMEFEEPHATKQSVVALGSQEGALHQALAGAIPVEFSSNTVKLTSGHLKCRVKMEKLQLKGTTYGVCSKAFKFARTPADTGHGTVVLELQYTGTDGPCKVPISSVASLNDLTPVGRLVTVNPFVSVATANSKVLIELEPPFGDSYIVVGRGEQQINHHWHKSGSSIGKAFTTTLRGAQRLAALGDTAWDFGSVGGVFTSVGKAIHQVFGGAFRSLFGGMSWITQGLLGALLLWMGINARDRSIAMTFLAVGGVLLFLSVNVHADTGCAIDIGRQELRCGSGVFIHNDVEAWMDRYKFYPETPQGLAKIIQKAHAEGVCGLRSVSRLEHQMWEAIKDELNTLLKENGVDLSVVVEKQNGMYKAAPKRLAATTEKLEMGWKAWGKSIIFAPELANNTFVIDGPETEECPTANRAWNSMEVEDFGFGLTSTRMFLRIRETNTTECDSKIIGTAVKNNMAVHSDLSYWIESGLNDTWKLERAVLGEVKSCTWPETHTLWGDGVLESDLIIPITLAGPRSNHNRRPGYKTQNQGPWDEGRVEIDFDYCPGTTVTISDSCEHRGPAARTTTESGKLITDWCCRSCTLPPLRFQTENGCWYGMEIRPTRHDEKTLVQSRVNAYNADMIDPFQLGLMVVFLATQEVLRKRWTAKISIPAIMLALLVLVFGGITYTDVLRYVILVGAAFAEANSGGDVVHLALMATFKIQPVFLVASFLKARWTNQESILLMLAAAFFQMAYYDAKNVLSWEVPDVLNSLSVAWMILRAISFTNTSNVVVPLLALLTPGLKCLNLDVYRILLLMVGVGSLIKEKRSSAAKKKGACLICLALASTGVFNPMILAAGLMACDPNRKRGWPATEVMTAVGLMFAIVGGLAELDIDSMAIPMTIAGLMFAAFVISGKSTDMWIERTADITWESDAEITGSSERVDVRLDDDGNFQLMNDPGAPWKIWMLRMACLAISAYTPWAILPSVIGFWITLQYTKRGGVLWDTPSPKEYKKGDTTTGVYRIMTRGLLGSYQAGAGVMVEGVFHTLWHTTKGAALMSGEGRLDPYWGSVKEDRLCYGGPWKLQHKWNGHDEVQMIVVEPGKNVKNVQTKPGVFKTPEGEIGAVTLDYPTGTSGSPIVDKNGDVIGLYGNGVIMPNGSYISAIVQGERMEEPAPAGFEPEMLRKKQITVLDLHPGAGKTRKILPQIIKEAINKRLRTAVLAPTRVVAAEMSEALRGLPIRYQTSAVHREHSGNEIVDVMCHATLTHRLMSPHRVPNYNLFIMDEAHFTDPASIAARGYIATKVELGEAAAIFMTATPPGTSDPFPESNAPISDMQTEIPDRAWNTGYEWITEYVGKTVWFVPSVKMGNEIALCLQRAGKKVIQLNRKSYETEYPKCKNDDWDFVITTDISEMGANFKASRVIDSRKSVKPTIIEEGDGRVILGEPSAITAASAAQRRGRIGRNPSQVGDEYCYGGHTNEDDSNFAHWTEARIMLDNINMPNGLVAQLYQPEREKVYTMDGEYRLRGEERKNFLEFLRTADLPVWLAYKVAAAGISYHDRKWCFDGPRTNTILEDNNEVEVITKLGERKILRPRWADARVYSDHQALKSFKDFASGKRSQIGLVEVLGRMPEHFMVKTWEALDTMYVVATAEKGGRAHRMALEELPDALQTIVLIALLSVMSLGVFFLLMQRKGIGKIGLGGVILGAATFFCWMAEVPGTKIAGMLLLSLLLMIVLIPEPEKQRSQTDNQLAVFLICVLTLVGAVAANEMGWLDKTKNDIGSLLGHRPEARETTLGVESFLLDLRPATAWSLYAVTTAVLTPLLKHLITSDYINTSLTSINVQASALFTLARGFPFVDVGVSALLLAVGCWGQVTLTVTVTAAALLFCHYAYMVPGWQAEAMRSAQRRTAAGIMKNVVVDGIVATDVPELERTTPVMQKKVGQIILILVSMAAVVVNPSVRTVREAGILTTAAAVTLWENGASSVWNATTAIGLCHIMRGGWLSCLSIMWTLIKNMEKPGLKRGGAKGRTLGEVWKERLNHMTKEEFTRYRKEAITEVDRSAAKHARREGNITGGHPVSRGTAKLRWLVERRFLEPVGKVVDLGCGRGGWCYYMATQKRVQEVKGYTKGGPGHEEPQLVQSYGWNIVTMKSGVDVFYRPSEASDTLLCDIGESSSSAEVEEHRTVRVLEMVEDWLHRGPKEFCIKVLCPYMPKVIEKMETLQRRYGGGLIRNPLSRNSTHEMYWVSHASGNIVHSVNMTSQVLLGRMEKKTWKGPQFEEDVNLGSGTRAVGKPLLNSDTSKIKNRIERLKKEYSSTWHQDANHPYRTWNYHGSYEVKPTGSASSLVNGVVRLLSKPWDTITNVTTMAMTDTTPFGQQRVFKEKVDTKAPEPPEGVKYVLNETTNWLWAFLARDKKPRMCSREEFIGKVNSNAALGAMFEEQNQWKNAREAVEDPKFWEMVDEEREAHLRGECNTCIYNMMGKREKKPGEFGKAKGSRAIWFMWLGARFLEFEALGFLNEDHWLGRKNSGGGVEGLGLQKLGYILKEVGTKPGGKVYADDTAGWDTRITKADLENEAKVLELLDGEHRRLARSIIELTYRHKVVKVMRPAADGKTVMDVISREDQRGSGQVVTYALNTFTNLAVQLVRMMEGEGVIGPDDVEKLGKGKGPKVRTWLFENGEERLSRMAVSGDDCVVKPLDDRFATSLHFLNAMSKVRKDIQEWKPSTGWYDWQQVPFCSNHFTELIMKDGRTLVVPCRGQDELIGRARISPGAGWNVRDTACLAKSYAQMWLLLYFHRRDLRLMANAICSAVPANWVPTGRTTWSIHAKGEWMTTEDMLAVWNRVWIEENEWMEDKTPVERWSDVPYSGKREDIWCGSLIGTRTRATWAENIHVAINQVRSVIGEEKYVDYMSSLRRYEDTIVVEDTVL

SMILES	EC50 (Genome polyprotein [1]) [µM]	inhibition [2] [%]	CC50 at 24 h [4] [µM]	inhibition (Trypsin (Homo sapiens))	inhibition [6]	metabolised at 2 h, 0.1 mg/ml [8] [%]	metabolised at 2 h, 0.1 mg/ml [9] [%]	half-life at 100 µM [10] [min]	inhibition [11]	remaining at 2 h, 0.1 mg/ml [12] [%]	Activity [13] [%]	Papp at 5 h, 200 µM [3] [nm/s]	Ki (Genome polyprotein [15]) [µM]	Ki (Genome polyprotein [16]) [µM]	Activity [17] [µM]	EC50 (dengue virus type 2 [18]) [µM]	EC90 (dengue virus type 2 [18]) [µM]	Activity (Huh-7 [19]) [%]	inhibition at 12.5 µM (dengue virus type 2 [21]) [%]	Activity [23] [µM]	further results
CCCCCC(=O)N[C@H](C(=O)NCc1ccc(C(N)=O)cc1)c1ccc(OCc2ccccc2)cc1	6.3	66	> 100	inactive	inactive																permeability ([3]; pampa, 5 h, 200 µM): Impermeable; Activity (Huh-7 [5]): < 20%; inhibition at 10 µM (dengue virus type 2 [7]): 34%
CCCCCC(=O)N[C@H](C(=O)NCc1ccc(NC(=N)N)cc1)c1ccc(OCc2ccccc2)cc1						40	25	55	Active												
NC(=O)c1cccc(NC(=O)[C@@H](NC(=O)c2ccc(-c3ccc(Cl)cc3)cc2)c2ccc(OCc3ccccc3)cc2)c1	1.2	78	> 25	inactive	inactive		25		Active	70	5.5	7	4.1	6.9	187	1.6	4.7	< 20	100	3.7	inhibition [14]: Active; inhibition [20]: Active; Stabilty [22]: Stable
NC(=O)c1cccc(NC(=O)[C@@H](NC(=O)c2ccc(Oc3ccc(C(F)(F)F)cc3)cc2)c2ccc(OCc3ccccc3)cc2)c1	1.2	76	> 100	inactive	inactive		25		Active	70	3.7	14		6.3	188	0.24	4.8	< 20	100	6.9	Stabilty [22]: Stable
NC(=O)c1cccc(NC(=O)[C@@H](NC(=O)c2ccc(Oc3ccccc3)cc2)c2ccc(OCc3ccccc3)cc2)c1	0.73	83	> 100	inactive	inactive		25		Active	70	15	22	5.2	6.1	164	0.66	7	< 20	100	9.5	selectivity ratio [24]: > 140; inhibition [20]: Active
NC(=O)c1cccc(NC(=O)[C@@H](NC(=O)c2ccc(N3CCOCC3)cc2)c2ccc(OCc3ccccc3)cc2)c1	2.2	79	> 100	inactive	inactive	40		27	Active		7.1	17			181	0.85	15	< 20	96	8.1	Stabilty ([9]; isolated protein, 2 h): Unstable

Source: ChEMBL document CHEMBL4811254, “Beyond Basicity: Discovery of Nonbasic DENV-2 Protease Inhibitors with Potent Activity in Cell Culture” (J Med Chem, 2021)
